Experiments:
Rattus norvegicus = organism: Rattus norvegicus; experiment: Clearance rate constant using isolated perfused rat liver (IPRL) assay; format: ADME
Integrin alpha-4/beta-1 [1] = target: T1, Integrin alpha-4/beta-1 (Homo sapiens, UniProt P05556+P13612); experiment: Inhibition of VLA-4 to VCAM-1 binding in Jurkat cell adhesion assay; format: cell-based
Method in brief: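 Jurkat cells expressing VLA-4 incubated 30 min at 37 °C with test compounds on human 2-domain VCAM-1-Fc, which was immobilised on the plate via anti-human Fc. Plates washed and adherent cells stained with Rose Bengal. Reported as IC50.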

Integrin alpha-4/beta-1 [2] = target: T1, Integrin alpha-4/beta-1; experiment: Inhibition of VLA-4 to VCAM-1 binding; format: protein-complex assay
Method in brief: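 Test compounds titrated into a solution of 2-domain VCAM-Fc-Ig, then added to assay wells. Buffer: TBS with 1% BSA, 1 mM MnCl2 and 0.1% Tween. Incubated 2 h at room temperature, then washed. Bound VCAM detected with peroxidase-coupled anti-human Fc. Reported as IC50.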

T1 sequence (P05556 whole entry): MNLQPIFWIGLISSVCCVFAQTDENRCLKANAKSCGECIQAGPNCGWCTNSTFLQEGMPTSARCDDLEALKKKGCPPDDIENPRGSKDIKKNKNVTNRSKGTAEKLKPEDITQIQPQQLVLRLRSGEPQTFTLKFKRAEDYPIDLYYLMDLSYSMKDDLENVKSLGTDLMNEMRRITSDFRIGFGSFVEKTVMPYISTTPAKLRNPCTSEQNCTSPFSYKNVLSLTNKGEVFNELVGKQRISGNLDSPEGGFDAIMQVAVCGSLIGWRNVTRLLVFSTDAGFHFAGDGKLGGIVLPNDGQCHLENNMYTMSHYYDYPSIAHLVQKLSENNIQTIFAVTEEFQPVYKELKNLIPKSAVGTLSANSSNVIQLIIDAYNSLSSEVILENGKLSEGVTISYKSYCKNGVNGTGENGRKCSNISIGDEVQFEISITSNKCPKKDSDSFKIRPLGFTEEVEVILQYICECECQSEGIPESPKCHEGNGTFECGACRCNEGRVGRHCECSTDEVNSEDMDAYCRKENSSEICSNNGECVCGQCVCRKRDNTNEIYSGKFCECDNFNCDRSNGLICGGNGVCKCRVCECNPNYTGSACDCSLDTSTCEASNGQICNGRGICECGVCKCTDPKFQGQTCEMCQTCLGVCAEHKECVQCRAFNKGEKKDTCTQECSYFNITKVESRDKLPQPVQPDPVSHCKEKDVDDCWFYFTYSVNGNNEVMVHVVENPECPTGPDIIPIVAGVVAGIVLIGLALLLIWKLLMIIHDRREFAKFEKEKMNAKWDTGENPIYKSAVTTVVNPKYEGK
T1 sequence (P13612 whole entry): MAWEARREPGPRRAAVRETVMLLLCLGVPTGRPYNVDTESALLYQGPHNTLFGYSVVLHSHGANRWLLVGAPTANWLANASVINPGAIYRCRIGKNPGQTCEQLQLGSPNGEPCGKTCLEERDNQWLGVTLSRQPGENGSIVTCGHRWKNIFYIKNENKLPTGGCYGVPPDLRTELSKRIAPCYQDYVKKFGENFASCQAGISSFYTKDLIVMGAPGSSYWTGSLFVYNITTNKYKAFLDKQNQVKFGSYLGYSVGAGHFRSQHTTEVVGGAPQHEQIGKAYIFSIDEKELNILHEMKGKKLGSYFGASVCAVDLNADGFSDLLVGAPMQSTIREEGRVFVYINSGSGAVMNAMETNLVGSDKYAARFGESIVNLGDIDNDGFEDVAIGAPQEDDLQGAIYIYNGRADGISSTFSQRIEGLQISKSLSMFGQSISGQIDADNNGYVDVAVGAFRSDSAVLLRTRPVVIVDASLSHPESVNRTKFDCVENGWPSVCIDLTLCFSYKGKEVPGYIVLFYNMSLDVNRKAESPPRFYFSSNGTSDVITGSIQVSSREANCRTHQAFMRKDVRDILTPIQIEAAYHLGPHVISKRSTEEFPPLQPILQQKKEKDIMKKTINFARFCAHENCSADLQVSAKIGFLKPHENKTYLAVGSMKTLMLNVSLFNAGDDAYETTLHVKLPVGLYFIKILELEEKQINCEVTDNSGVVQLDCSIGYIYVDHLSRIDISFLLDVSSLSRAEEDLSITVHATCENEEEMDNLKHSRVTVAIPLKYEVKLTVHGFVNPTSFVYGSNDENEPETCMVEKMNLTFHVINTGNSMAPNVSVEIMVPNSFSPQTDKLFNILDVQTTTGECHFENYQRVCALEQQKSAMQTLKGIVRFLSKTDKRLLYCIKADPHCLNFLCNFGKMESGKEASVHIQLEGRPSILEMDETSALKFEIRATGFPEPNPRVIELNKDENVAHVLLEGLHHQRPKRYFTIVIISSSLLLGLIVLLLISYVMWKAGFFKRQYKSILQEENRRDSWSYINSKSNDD

| Structure (SMILES) | k (Rattus norvegicus) | IC50 (Integrin alpha-4/beta-1 [1]) | IC50 (Integrin alpha-4/beta-1 [2]) |
| --- | --- | --- | --- |
| O=C(O)C1=Cc2ccc(NC(=O)c3c(Cl)cncc3Cl)cc2NC(c2cccnc2Cl)=N1 | 5.3 h⁻¹ | 410 nM | 55 nM |
| CC(=O)N1CSC[C@@H]1C(=O)N/C(=C/c1ccc(NC(=O)c2c(Cl)cncc2Cl)cc1)C(=O)O | 1.2 h⁻¹ | 200 nM | 60 nM |
| CC(C)(C)C(=O)N/C(=C\c1ccc(NC(=O)c2c(Cl)cccc2Cl)cc1)C(=O)O | 4.8 h⁻¹ | 3700 nM | 50 nM |
| CC(=O)N1CSC[C@H]1C(=O)N/C(=C\c1ccc(OCc2ccccc2)cc1)C(=O)O | 3.8 h⁻¹ | 71000 nM | 2200 nM |
| CC(=O)N1CSC[C@@H]1C(=O)N/C(=C\c1ccc(NC(=O)c2c(Cl)cncc2Cl)cc1)C(=O)O | 4.4 h⁻¹ | 25 nM | 2 nM |
| O=C(O)/C(=C/c1ccc(OCc2c(Cl)cncc2Cl)cc1)NC(=O)c1cccnc1Cl |  | 14000 nM | 140 nM |
| CC(=O)N1CSC[C@@H]1C(=O)N/C(=C\c1ccc(NC(=O)c2c(Cl)cccc2Cl)cc1)C(=O)O | 3.9 h⁻¹ | 140 nM | 5 nM |
| CC(=O)N1CSC[C@@H]1C(=O)N/C(=C\c1ccc(OCc2c(Cl)cccc2Cl)cc1)C(=O)O | 4.1 h⁻¹ | 5000 nM | 2800 nM |
| CC(C)(C)C(=O)N/C(=C/c1ccc(NC(=O)c2c(Cl)cccc2Cl)cc1)C(=O)O |  | 80000 nM | 2700 nM |
| O=C(O)/C(=C\c1ccc(NC(=O)c2c(Cl)cncc2Cl)cc1)NC(=O)c1cccnc1Cl | 1.5 h⁻¹ | 8500 nM | 66 nM |
| CC(=O)N1CSC[C@H]1C(=O)N/C(=C/c1ccc(OCc2ccccc2)cc1)C(=O)O | 0.6 h⁻¹ | 20000 nM | 1500 nM |
| O=C(O)/C(=C/c1ccc(NC(=O)c2c(Cl)cncc2Cl)cc1)NC(=O)c1cccnc1Cl | 3.9 h⁻¹ | 70 nM | 1.4 nM |
| CC(=O)N1CSC[C@@H]1C(=O)N/C(=C/c1ccc(NC(=O)c2c(Cl)cccc2Cl)cc1)C(=O)O | 0.7 h⁻¹ | 29000 nM | 400 nM |
| O=C(O)/C(=C/c1ccc(OCc2c(Cl)cccc2Cl)cc1)NC(=O)c1cccnc1Cl | 3.7 h⁻¹ | 7100 nM | 220 nM |
| CC(=O)N1CSCC1C(=O)N/C(=C/c1ccc(OCc2c(Cl)cccc2Cl)cc1)C(=O)O (stereo not drawn) | 0.4 h⁻¹ | 83000 nM | 7400 nM |
